Shown are actives, neighbours in structure and some others; about 1.8% of the full set was active somewhere.
NR1D1 modulator – Rev-erb alpha (human) modulation; P20393; Rev-erbα–FITC-DNA binding, fluorescence polarization, 90 min; activity, % at 10 µM; 370,000 tested, 0.79% active; AID 1259318;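 active = activity above about 14%, limit read from the data; passing the limit was not always enough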;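 also: 0% = DMSO wells with 35 nM protein and 100% = DMSO wells with 750 nM protein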
Target sequence (P20393 whole entry, looked up): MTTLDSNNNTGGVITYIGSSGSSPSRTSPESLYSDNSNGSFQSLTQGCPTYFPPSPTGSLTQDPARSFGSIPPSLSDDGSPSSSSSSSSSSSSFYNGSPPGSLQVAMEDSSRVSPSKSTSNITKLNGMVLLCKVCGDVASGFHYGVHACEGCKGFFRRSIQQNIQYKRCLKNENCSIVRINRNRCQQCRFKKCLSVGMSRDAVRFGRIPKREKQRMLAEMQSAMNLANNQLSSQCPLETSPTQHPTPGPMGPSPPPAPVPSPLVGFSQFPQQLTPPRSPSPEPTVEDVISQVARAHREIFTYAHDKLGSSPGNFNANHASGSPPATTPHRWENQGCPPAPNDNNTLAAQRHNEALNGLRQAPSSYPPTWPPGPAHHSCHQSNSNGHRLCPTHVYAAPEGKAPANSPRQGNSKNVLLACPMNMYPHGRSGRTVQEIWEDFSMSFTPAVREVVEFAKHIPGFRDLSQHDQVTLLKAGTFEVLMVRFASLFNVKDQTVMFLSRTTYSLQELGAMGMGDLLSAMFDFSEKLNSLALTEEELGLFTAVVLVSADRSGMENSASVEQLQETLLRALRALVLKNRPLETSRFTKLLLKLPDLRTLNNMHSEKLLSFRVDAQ
PG9 binder – PG9 antibody binding by small molecule. 360,000 tested, 0.43% active. inhibition, % at 6.7 µM. TR-FRET gp120-PG9 antibody binding; in the data active = inhibition above about 8.5%
GalR3 antag – antagonists of human GalR3; HEK293 GalR3-CNG cAMP membrane potential fluorescence; galR3 body fused to GalR1 C-terminus; 360,000 tested, 0.44% active; inhibition, % at 3 µM; O60755; AID 651719;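 active = inhibition above the screen-wide average plus 3 SD, cut at about 13% in these data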;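 also: forskolin and galanin both at EC90 stimulate the cells; cAMP rise reported by CNG channel membrane potential dye signal; 0% = forskolin plus galanin with DMSO and 100% = forskolin alone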
NR2E3 ag-1 – activates human photoreceptor nuclear receptor NR2E3 | Q9Y5X4 | GST-NR2E3/biotin-RetCOR TR-FRET, 1536-well | inhibition of corepressor binding, % at 4.78 µM | 320,000 tested, 0.12% active | AID 2300;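 active = percent inhibition above the cutoff of mean plus 3 SD of all tested compounds, set per screening campaign, cut at about 20% in these data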;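 also: 0% = DMSO wells and 100% = biotin wells as full block of FRET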
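System: GST-NR2E3 and biotin-RetCOR proteins; probe or stimulus: 7 nM biotin-RetCOR; doses: compound at 4.8 µM, single dose; schedule: Compound–protein incubation for 5 h at 4 °C; detection: time-resolved FRET; read-out: percent inhibition; controls: biotin wells as high control, 0.6% DMSO wells as low control; format: 1536-well plates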
NR2E3 ag-2 – activates human NR2E3 receptor | Q9Y5X4 | CHO-S Gal4-NCOR/VP16-NR2E3 two-hybrid, luciferase | inhibition of corepressor binding, % at 3.98 µM | 360,000 tested, 0.35% active | AID 602229;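 active = inhibition above the mean of all tested compounds plus 3 SD, cut at about 70% in these data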;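 also: 0% = DMSO with NR2E3 transfected cells and 100% = cells lacking NR2E3 construct; higher means lower luciferase signal from less NR2E3 corepressor binding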
GalR3 conf – GalR3 (human) antagonism, confirmation; shares compounds with GalR3 antag; HEK293 GalR3 CNG cAMP biosensor, membrane potential fluorescence; galR3 fused to GalR1 carboxy tail; challenged with forskolin and galanin at EC90; inhibition, % at 3 µM; 1,600 tested, 59% active; AID 652245;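 active = inhibition above the primary screen's cutoff, the mean inhibition of all screened compounds plus 3 SD, cut at about 13% in these data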;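 also: 0% = forskolin plus galanin and 100% = forskolin alone with DMSO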
CNG parental – counter-screen for GalR3 antagonists: nonspecific agonists in parental HEK-CNG cells. AID 652268. 1,600 tested, 10% active. shares compounds with GalR3 antag. HEK293-CNG parental cells, cAMP membrane potential fluorescence; normalised: DMSO wells 0%, forskolin wells 100%. activation, % at 3 µM; in the data active = activation above about 1.3%
* hit, by the source's call.

`COC(=O)c1c(-c2ccc(N(C)C)cc2)sc2ccc(OC)cc12` gave NR1D1 modulator -1.9, PG9 binder 7.7, GalR3 antag 1.7 and NR2E3 ag-2 28.2.
`CCCNC(=O)C12CCC(C)(c3nc4cc(C)c(C)cc4nc31)C2(C)C` (stereo unspecified) gave NR1D1 modulator 5.2, PG9 binder 0.0, GalR3 antag 15.9*, NR2E3 ag-1 -0.2, NR2E3 ag-2 4.4, GalR3 conf 4.4 and CNG parental 0.0.
c1ccc(-c2ccc(CNc3nc(-c4ccccn4)nnc3-c3ccccc3)cc2)cc1 was read as NR1D1 modulator 2.4.
Screening COc1ccc(C(O)c2nccc3cc(OC)c(OC)cc23)cc1OC (stereo unspecified) returned NR1D1 modulator 5.1, PG9 binder -1.1, GalR3 antag 16.8*, NR2E3 ag-1 2.4, NR2E3 ag-2 -5.1, GalR3 conf 1.2 and CNG parental 0.4.
`CN1C(=O)N(C)c2ccc(C=O)c3cccc1c23` gave NR1D1 modulator 7.9, PG9 binder -3.4, GalR3 antag -3.8, NR2E3 ag-1 2.0 and NR2E3 ag-2 -26.2.
`Cc1ccc(C(=O)NC2CCCN(c3ccc(C(F)(F)F)cn3)C2)cn1` (stereo unspecified) gave NR1D1 modulator 3.4, PG9 binder -1.2, GalR3 antag -2.5, NR2E3 ag-1 3.7 and NR2E3 ag-2 10.8.
For COc1ccc(C2=NS(=O)(=O)N(C)C(C(=O)Nc3ccc4c(c3)OCO4)=C2)cc1 the results were NR1D1 modulator 2.8, PG9 binder 1.2, GalR3 antag -5.7, NR2E3 ag-1 1.4 and NR2E3 ag-2 28.0.
Screening CCC[C@H]1[C@H](N)CC[C@@]23CCCN2C(=O)CCC[C@@H]13 returned NR1D1 modulator -7.4.
Screening O=C(NCC(F)(F)F)c1ccc2sc([C@@H]3O[C@H](CO)[C@H](O)[C@H](O)[C@H]3O)nc2c1 returned NR1D1 modulator -6.0, PG9 binder -1.6, GalR3 antag 40.4*, NR2E3 ag-2 12.6, GalR3 conf 0.1 and CNG parental 0.0.
For Cc1nc2ccc(F)cc2cc1C(=O)NCc1ccco1 the results were NR1D1 modulator -3.3, PG9 binder -1.6, GalR3 antag -2.6, NR2E3 ag-1 -1.7 and NR2E3 ag-2 -26.1.
O=C(NCc1ccccc1)OC1CCC12CCC(c1ccccc1)CC2 (stereo unspecified) was read as NR1D1 modulator 6.1.
For Cc1cccc(NC(=O)CN(C)S(=O)(=O)c2ccc(-c3ccc(=O)[nH]n3)s2)c1C the results were NR1D1 modulator 3.4, PG9 binder -0.2, GalR3 antag 80.0*, NR2E3 ag-1 -1.1, NR2E3 ag-2 -41.3, GalR3 conf 11.7 and CNG parental 0.4.
O=C(C1CCCN1S(=O)(=O)c1ccc(F)cc1)N1CCc2ccccc2C1 (stereo unspecified) was read as NR1D1 modulator 1.3.
For CS(=O)(=O)n1nc(-c2ccc(Cl)cc2)nc1N the results were NR1D1 modulator 2.9, PG9 binder 0.2, GalR3 antag -6.1, NR2E3 ag-1 2.2 and NR2E3 ag-2 -10.9.
Nc1c(C(=O)N2CCN(c3ccccc3)CC2)nnn1Cc1ccc(Cl)cc1 was read as NR1D1 modulator -0.3.
For O=S(=O)(c1ccccc1)c1cnn2c(C(F)(F)F)cc(-c3ccccc3)nc12 the results were NR1D1 modulator -1.5, PG9 binder 0.8, GalR3 antag -6.2, NR2E3 ag-1 -1.2 and NR2E3 ag-2 -16.2.
`Cc1ccccc1S(=O)(=O)/N=C(/c1ccccc1)N1CCOCC1` gave NR1D1 modulator -4.0, PG9 binder 2.3, GalR3 antag 13.8*, NR2E3 ag-1 6.3, NR2E3 ag-2 -9.2, GalR3 conf 6.6 and CNG parental -0.2.
For O=C(Nc1ccc(Cl)cc1)c1ccc(CN2CCc3ccccc3C2)cc1 the results were NR1D1 modulator -1.1, PG9 binder -0.7, GalR3 antag 107.5*, NR2E3 ag-1 -0.9, NR2E3 ag-2 -101.4, GalR3 conf 102.2* and CNG parental -0.5.
O=S(=O)(NCC1CN(S(=O)(=O)c2c(F)cccc2F)C1)c1ccc2c(c1)OCCO2 was read as NR1D1 modulator -2.9, PG9 binder 0.5, GalR3 antag 72.7*, NR2E3 ag-1 2.0, NR2E3 ag-2 47.3, GalR3 conf 103.0* and CNG parental -0.4.
`CCN1CCN(C(=O)c2cccc(OC3CCN(S(=O)(=O)N(C)C)CC3)c2)CC1` gave NR1D1 modulator 2.5, PG9 binder -1.7, GalR3 antag -2.2, NR2E3 ag-1 -2.9 and NR2E3 ag-2 -58.2.
`O=C1N=c2ccccc2=C1c1sc(=S)n(-c2ccc(O)cc2)c1O` gave NR1D1 modulator 2.0, PG9 binder -2.4, GalR3 antag 13.5*, NR2E3 ag-1 0.2, NR2E3 ag-2 -5.0, GalR3 conf 6.9 and CNG parental -2.0.
COc1ccc(CNC2CCC23CCCCC3)cc1OC (stereo unspecified) was read as NR1D1 modulator 3.2.
`CC(NC(=O)CSc1nnc(-c2cc3cc(Cl)ccc3o2)n1C)c1ccccc1` (stereo unspecified) gave NR1D1 modulator 2.1, PG9 binder -2.1, GalR3 antag -3.8, NR2E3 ag-1 -0.4 and NR2E3 ag-2 0.3.
Screening CN(Cc1ccccc1)C(=O)OCc1cn(Cc2c(F)cccc2F)nn1 returned NR1D1 modulator 6.3.
For O=C(Nc1ccc(Cc2ccncc2)cc1)c1ccc(S(=O)(=O)N2CCCC2)cc1 the results were NR1D1 modulator 0.1, PG9 binder 1.4, GalR3 antag 72.7*, NR2E3 ag-2 20.6, GalR3 conf 94.2* and CNG parental -0.2.
For CC(=O)OCCNc1cc(Sc2nc3ccccc3[nH]2)c2nonc2c1[N+](=O)[O-] the results were NR1D1 modulator -2.1, PG9 binder 1.9, GalR3 antag 45.7*, NR2E3 ag-1 2.4, NR2E3 ag-2 26.0, GalR3 conf 31.7* and CNG parental 0.2.
For O=C(Nc1ccncc1)c1ccc(-c2ccccc2)cc1 the results were NR1D1 modulator 4.7, PG9 binder 0.2, NR2E3 ag-1 -0.3, NR2E3 ag-2 -1.9, GalR3 conf 56.3* and CNG parental -0.5.
Screening N#CCc1ccc(NC(=O)c2ccc(CN3CCc4ccccc4C3)cc2)cc1 returned NR1D1 modulator 10.2, PG9 binder -0.6, GalR3 antag 30.4*, NR2E3 ag-1 1.0, NR2E3 ag-2 7.5, GalR3 conf 105.0* and CNG parental -0.3.

Screens (PubChem)
